The IC50 is the concentration that inhibits the measured activity by half. For orientation: Kd means the constant that tells how readily two partners part at equilibrium. Read a high Kd as weaker binding. The term Papp A→B denotes how fast a substance crosses the layer from the apical side. For orientation: Papp B→A means the apparent permeability from the basolateral to the apical side of a cell layer.

Activity calls are given as the source filed them. The rule behind the calls is not given here. A value given as a limit tells only on which side of the number the result lay.

Data set [1] deals with CDK2/Cyclin A2 (Homo sapiens, UniProt P24941). In words: Inhibition of human N-terminal GST-tagged CDK2 (1 to 298 residues)/Cyclin A (174 to 432 residues) expressed in Escherichia coli Turner (DE3) cells assessed as reduction in ADP formation using PKTPKKAKKL as substrate by resorufin dye based fluorescence assay.
In data set [2] the target is CDK2/Cyclin A1 (Homo sapiens, UniProt P24941). Nature of the data set: Inhibition of CDK2/Cyclin A1 (unknown origin) using histone H1 as substrate preincubated for 20 mins followed by 33P-ATP addition and measured after 2 hrs by filter binding method. The class given is protein-complex assay.
Data set [3] deals with Cyclin-dependent kinase 2/cyclin E1 (Homo sapiens, UniProt P24941). In words: Inhibition of CDK2/Cyclin E (unknown origin) using histone H1 as substrate preincubated for 20 mins followed by 33P-ATP addition and measured after 2 hrs by filter binding method. The class given is protein-complex assay.
In data set [4] the target is CDK2/Cyclin O (Homo sapiens, UniProt P22674+P24941). In words: Inhibition of CDK2/Cyclin-O (unknown origin) using histone H1 as substrate preincubated for 20 mins followed by 33P-ATP addition and measured after 2 hrs by filter binding method. In kind it is protein-complex assay.
For data set [5], the system named is MCF7. In words: Antiproliferative activity against human MCF7 cells assessed as reduction in cell viability up to 200 uM after 72 hrs by alamarBlue assay. To be noted: dose microM <=200, time 72.0 hrs. In kind it is functional, cell-based. Put shortly: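 MCF-7 cells seeded at 5000 per well and incubated overnight at 37 °C, 5% CO₂, then exposed to 8 concentrations from 0.00256 μM to 200 μM for 72 h. alamarBlue was then added and incubated 90 min at 37 °C. Proliferating cells were read by fluorescence (ex 530 nm, em 590 nm). Staurosporine served as positive control.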
Background: Resazurin is reduced to fluorescent resorufin, in cell work by metabolically active cells.

For data set [6], the target named is Cyclin-dependent kinase 2 (Homo sapiens, UniProt P24941). In words: Binding affinity to T7-tagged CDK2 (unknown origin) expressed in bacteriophage infected Escherichia coli BL21 incubated for 1 hr by magnetic beads based qPCR anlaysis. A general note: Quantitative PCR measures a nucleic acid by following its amplification.
Data set [7] can be described thus: Permeability across apical to basolateral side in MDCK cells assessed as drug recovery at 1 uM after 2 hrs by LC-MS/MS analysis. The class given is ADME, cell-based, Canis lupus familiaris. As to conditions: dog. A digest of the protocol:
(§1)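 MDCK monolayers were washed twice with pre-warmed HBSS (10 mM HEPES, pH 7.4) and equilibrated for 30 min at 37 °C. Compound at 1 μM in HBSS (0.5% DMSO final) was added to the apical or the basolateral donor side. After 2 h at 37 °C, donor and receiver samples were quenched in cold methanol with internal standards and analysed by LC-MS/MS. Runs were in duplicate; 100 μM Lucifer Yellow checked monolayer integrity.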

A short description of data set [8]: Permeability across basolateral to apical side in MDCK cells at 1 uM after 2 hrs by LC-MS/MS analysis. To be noted: dog. In kind it is ADME, cell-based, Canis lupus familiaris. Put shortly: as §1
Data set [9] in a line: Apparent permeability across apical to basolateral side in MDCK cells at 1 uM after 2 hrs by LC-MS/MS analysis. As to conditions: dog. In kind it is ADME, cell-based, Canis lupus familiaris. Put shortly:
as §1

Data set [10] can be described thus: Apparent permeability across basolateral to apical side in MDCK cells at 1 uM after 2 hrs by LC-MS/MS analysis. To be noted: dog. In kind it is ADME, cell-based, Canis lupus familiaris. Put shortly: as §1
Data set [11] is described as follows: Efflux ratio of apparent permeability across basolateral to apical side over apical to basolateral side in MDCK cells at 1 uM after 2 hrs by LC-MS/MS analysis. In kind it is ADME, cell-based, Canis lupus familiaris. To be noted: dog. Put shortly:
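MDCK monolayers washed twice with pre-warmed HBSS (10 mM HEPES, pH 7.4) and equilibrated 30 min at 37 °C. 1 μM working solution (0.5% DMSO final) added to apical or basolateral donor side, 37 °C for 2 h, run in duplicate. Donor and receiver samples quenched in cold methanol with internal standards and quantified by LC-MS/MS. Monolayer integrity checked by Lucifer Yellow (100 μM) leakage.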

For the compound `Cc1nn(-c2ccccn2)c2c1C(=O)CC(C(C)C)C2Br` (trans isomer), the IC50 in data set [1] amounted to 130 µM.

For `Cc1nn(-c2ccccn2)c2c1C(=O)CC(C)C2Br` (cis isomer), the IC50 in [1] came to 31 µM. On the same count and under the same terms, the value for `CC1(C)CC(=O)c2cnn(-c3ccccn3)c2C1` was more than 1000 µM; that for `Cc1nn(CCC#N)c2c1C(=O)CC(C)(C)C2Br` (stereo not drawn) was more than 1000 µM; that for `Cc1nn(-c2ccccn2)c2c1C(=O)CC(C)(C)C2` was 110 µM. Still for that read-out and setting: for `Cc1nn(-c2ccccn2)c2c1C(=O)CC(C)(C)C2C` (stereo not drawn) the value was 200 µM.

`Cc1nn(-c2ccncn2)c2c1C(=O)CC(C)(C)C2Br` (stereo not drawn): the IC50 in data set [1] came to 1.5 µM; in data set [2], 0.0464 µM; in data set [3] it was 0.0089 µM; in [4], 0.0416 µM. Further, the outcome in data set [5] was inactive. The same compound yielded a Kd in data set [6] of 4.5 µM. For `Cc1nn(-c2ccccn2)c2c1C(=O)CC(C)(C)C2N(C)C` (stereo not drawn), the IC50 in data set [1] stood at 630 µM. The same measure, in the same setting: for `Cc1nn(-c2ccccn2)c2c1C(=O)CCC2Br` (stereo not drawn) the value was 130 µM; for `COc1cccc(-n2nc(C)c3c2C(Br)C(C)(C)CC3=O)n1` (stereo not drawn), 2.1 µM; for `Cc1nn(-c2ccc(C(F)(F)F)cn2)c2c1C(=O)CC(C)(C)C2Br` (stereo not drawn), 6.7 µM. Still for that read-out and setting: the value for `Cc1nn(-c2nc3ccccc3s2)c2c1C(=O)CC(C)(C)C2Br` (stereo not drawn) was more than 1000 µM; that for `Cc1nn(-c2ncccn2)c2c1C(=O)CC(C)(C)C2Br` (stereo not drawn) was 9.3 µM. Regarding `C[C@H]1O[C@@H](O[C@H]2[C@@H](O)C[C@H](O[C@H]3[C@@H](O)C[C@H](O[C@H]4CC[C@@]5(C)[C@H](CC[C@@H]6[C@@H]5C[C@@H](O)[C@]5(C)[C@@H](C7=CC(=O)OC7)CC[C@]65O)C4)O[C@@H]3C)O[C@@H]2C)C[C@H](O)[C@@H]1O` [DIGOXIN], the Drug recovery in data set [7] was found to be 77.1%; in [8], 83.7%. As for `Cc1nn(-c2ccccn2)c2c1C(=O)CC(C)(C)C2S(=O)(=O)c1ccccc1` (stereo not drawn), the IC50 in data set [1] came to 107 µM. Take `Cc1nn(-c2nccs2)c2c1C(=O)CC(C)(C)C2Br` (stereo not drawn): the IC50 was determined as 2.2 µM in [1], 0.0243 µM in [2], 0.0023 µM in data set [3] and 0.0331 µM in data set [4]. Also, the result in data set [5] was inactive. In data set [6], the Kd is 4.8 µM. With `Cc1nn(-c2ccccn2)c2c1C(=O)CC(C)(C)C2O` (stereo not drawn), in data set [1], the IC50 turned out to be 110 µM. On the same count and under the same terms, for `Cc1nn(-c2ccccn2)c2c1C(=O)CC(C)(C)C2Cl` (stereo not drawn) the value was 4.9 µM; for `Cc1nn(-c2ccccn2)c2c1C(=O)NCC(C)(C)C2`, more than 1000 µM. Still for that read-out and setting: the value for `Cc1nn(-c2ccccn2)c2c1C(=O)CC(C)C2Br` (stereo in doubt) was 4.8 µM; that for `CC1(C)CC(=O)c2cnn(-c3ccccn3)c2C1Br` (stereo not drawn) was 160 µM.

For `COC(=O)CC(=O)Nc1ccc(-n2nc(C)c3c2C(Br)C(C)(C)CC3=O)nc1` (stereo not drawn), the IC50 in data set [1] turned out to be 2.7 µM. Consider `COC1c2c(c(C)nn2-c2ccccn2)C(=O)CC1(C)C` (stereo not drawn), for which, in data set [1], the IC50 is 46 µM. Same read-out and setting: the value for `Cc1nn(-c2ccc(NS(N)(=O)=O)cn2)c2c1C(=O)CC(C)(C)C2Br` (stereo not drawn) was 2.4 µM. As for `Cc1cccnc1-n1nc(C)c2c1CC(C)(C)C(Br)C2=O` (stereo not drawn), the IC50 in data set [1] was determined as 180 µM. Same read-out and setting: the value for `Cc1nn(-c2ccccn2)c2c1C(=O)CC(c1ccccc1)C2Br` (stereo not drawn) was more than 1000 µM. On the same count and under the same terms, the value for `Cc1nn(-c2ccccn2)c2c1C(=O)CC(C)(C)C2N` (stereo not drawn) was 350 µM; that for `Cc1nn(-c2ccc(Cl)cn2)c2c1C(=O)CC(C)(C)C2Br` (stereo not drawn) was 3 µM.

As to `Cc1nn(-c2ccccn2)c2c1C(=O)CC(C)(C)C2F` (stereo not drawn), in data set [1], the IC50 amounted to 21 µM. On the same count and under the same terms, for `Cc1nn(-c2ccccn2)c2c1C(O)CC(C)(C)C2Br` (stereo not drawn) the value was 560 µM. On the same count and under the same terms, the value for `Cc1nn(-c2ncccc2C(F)(F)F)c2c1C(=O)CC(C)(C)C2Br` (stereo not drawn) was 460 µM; that for `Cc1ccc(-n2nc(C)c3c2C(Br)C(C)(C)CC3=O)nc1` (stereo not drawn) was 7.5 µM; that for `Cc1cccnc1-n1nc(C)c2c1C(Br)C(C)(C)CC2=O` (stereo not drawn) was more than 1000 µM. Take `Cc1nn(-c2ccc([N+](=O)[O-])cn2)c2c1C(=O)CC(C)(C)C2Br` (stereo not drawn): in data set [1], the IC50 turned out to be 3.1 µM.

For the compound `Cc1nn(-c2ccccn2)c2c1C(=O)CC(C)(C)C2Sc1ccccc1` (stereo not drawn), the IC50 in data set [1] amounted to 12 µM. Same read-out and setting: for `Cc1nn(-c2ncccc2C(F)(F)F)c2c1C(=O)C(Br)C(C)(C)C2` (stereo not drawn) the value was 230 µM. Same read-out and setting: the value for `Cc1nn(-c2ccc(Cl)nn2)c2c1C(=O)CC(C)(C)C2Br` (stereo not drawn) was 26 µM; that for `CC(C)Cc1nn(-c2ccccn2)c2c1C(=O)CC(C)(C)C2Br` (stereo not drawn) was 820 µM. Same read-out and setting: for `Cc1nn(-c2ccc3ccccc3c2)c2c1C(=O)CC(C)(C)C2Br` (stereo not drawn) the value was 37 µM. On to `COCCc1ccc(OCC(O)CNC(C)C)cc1` (stereo not drawn) [METOPROLOL], for which the Papp A→B at 2 h, 1 µM in data set [9] was determined as 26.9 ×10⁻⁶ cm/s. Further, the Papp B→A at 2 h, 1 µM in data set [10] was 21.2 ×10⁻⁶ cm/s. The Ratio in data set [11] is reported as 0.79. Besides, the Drug recovery in [7] came out at 90.7%; in data set [8], 90.4%. Regarding `Cc1nn(-c2ccccn2)c2c1C(=O)CC(C(C)C)C2Br` (stereo in doubt), the IC50 in [1] came to 470 µM.

For the compound `Cc1nn(-c2ccccn2)c2c1/C(=N/O)CC(C)(C)C2Br` (stereo not drawn), the IC50 in [1] was 59 µM.

For `Cc1nn(-c2ccc(NS(C)(=O)=O)cn2)c2c1C(=O)CC(C)(C)C2Br` (stereo not drawn), the IC50 in data set [1] was 19 µM. Still for that read-out and setting: the value for `Cc1nn(-c2ccc(N)cn2)c2c1C(=O)CC(C)(C)C2Br` (stereo not drawn) was 4.6 µM; that for `CC(=O)Nc1ccc(-n2nc(C)c3c2C(Br)C(C)(C)CC3=O)nc1` (stereo not drawn) was 3.6 µM; that for `Cc1nn(-c2ccccn2)c2c1C(=O)NCC(C)(C)C2Br` (stereo not drawn) was 12 µM. The same measure, in the same setting: for `Cc1nn(-c2ccccn2)c2c1NC(=O)CC(C)(C)C2` the value was more than 1000 µM; for `Cc1nn(S(=O)(=O)c2ccc([N+](=O)[O-])cc2)c2c1C(=O)CC(C)(C)C2Br` (stereo not drawn), more than 1000 µM. The same measure, in the same setting: for `Cc1nn(-c2ccccn2)c2c1C(=O)CC(C)(C)C2N=[N+]=[N-]` (stereo not drawn) the value was 4.5 µM; for `Cc1nn(-c2cnccn2)c2c1C(=O)CC(C)(C)C2Br` (stereo not drawn), 97 µM. For `Cc1ccc(NC(=O)c2ccc(CN3CCN(C)CC3)cc2)cc1Nc1nccc(-c2cccnc2)n1` [IMATINIB], the Drug recovery in data set [7] came to 56.6%; in data set [8], 69.9%. In the case of `Cc1nn(-c2ccncc2)c2c1C(=O)CC(C)(C)C2Br` (stereo not drawn), in data set [1], the IC50 stood at 10.5 µM.

The record behind these values is ChEMBL document CHEMBL4732187, “Tetrahydroindazole inhibitors of CDK2/cyclin complexes” (Eur J Med Chem, 2021).
